# Hits are enriched below; roughly 4.4% of the tested compounds scored in any of these assays.
# MPTP block – blocks calcium-induced mitochondrial swelling; inhibition, % at 10 µM; 1.4% of 360,000 active; isolated mouse mitochondria, Ca2+ swelling absorbance, 30 min;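 active means inhibition of 50% or more, scaled per plate between neutral and stimulator controls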;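 further: 0% = DMSO wells given calcium and 100% = 1 mM EGTA wells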
# SENP1 inh – SENP1 (human) catalytic domain inhibition | 0.21% of 360,000 active | Q9P0U3 | recombinant SENP1 catalytic domain, CyPet-SUMO1-YPet FRET cleavage | inhibition, % at 10 µM | AID 624204;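 active means inhibition at least 30% at 10 µM, raw YFP signal under a set limit, fluorescence ratio 0.5 to 1.5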;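 further: 0% = enzyme with DMSO and 100% = no enzyme wells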
# Target sequence (Q9P0U3 419-644 limits assumed): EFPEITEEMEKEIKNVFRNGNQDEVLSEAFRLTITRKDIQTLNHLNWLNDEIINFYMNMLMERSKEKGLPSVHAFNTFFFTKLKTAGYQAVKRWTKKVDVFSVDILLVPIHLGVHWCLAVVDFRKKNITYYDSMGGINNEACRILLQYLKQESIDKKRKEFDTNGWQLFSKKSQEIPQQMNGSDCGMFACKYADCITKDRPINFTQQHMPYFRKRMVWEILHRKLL
#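 Test system: hSENP1 catalytic domain, recombinant; Amount: 20 pM final SENP1 enzyme; Medium: Tris pH 8 buffer plus EDTA, NaCl, BME, BSA, NP40, catalase; Schedule: 50 min enzyme reaction, room temperature, light-protected; Technique: FRET fluorescence in CFP and YFP emission channels; Controls: no-enzyme wells low, DMSO-plus-enzyme wells high control.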
# EBI2 antag – EBI2 (human) antagonism. AID 651636. 0.81% of 360,000 active. P32249. EBI2 beta-arrestin recruitment, luminescence, 7a,25-OHC stimulated. inhibition, % at 5 µM; in the data active means inhibition above about 38%;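 further: enzyme fragment complementation signal reports receptor beta-arrestin coupling in cells; 0% = agonist plus DMSO wells and 100% = wells without agonist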
# Target sequence (P32249 whole entry, looked up, the tested form may be a part): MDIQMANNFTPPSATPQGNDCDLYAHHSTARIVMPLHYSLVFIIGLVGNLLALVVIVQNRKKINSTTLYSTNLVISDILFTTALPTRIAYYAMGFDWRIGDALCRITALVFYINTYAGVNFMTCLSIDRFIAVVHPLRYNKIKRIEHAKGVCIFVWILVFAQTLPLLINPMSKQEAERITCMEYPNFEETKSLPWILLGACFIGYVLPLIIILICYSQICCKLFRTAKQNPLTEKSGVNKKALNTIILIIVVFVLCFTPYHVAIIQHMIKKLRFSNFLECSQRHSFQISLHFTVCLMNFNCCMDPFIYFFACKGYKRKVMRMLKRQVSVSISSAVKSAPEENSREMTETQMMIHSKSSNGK
# GRIN3A LBD mod – modulators (binders) of human NR3A ligand-binding domain; 2.5% of 340,000 active; Tm shift relative to glycine control, % at 25 µM; NR3A LBD differential scanning fluorimetry, Tm shift; 0% = protein alone, 100% = glycine-bound protein;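 active means melting temperature shift of at least 10% of the positive control shift, at one fixed dose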
# MPTP counter – mitochondrial membrane potential, counter-screen; isolated mitochondria, Rhodamine 123 fluorescence; 78% of 5,000 active; inhibition, % at 10 µM; shares compounds with MPTP block; AID 624504; in the data active means inhibition above about 22%;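 further: 0% = DMSO vehicle and 100% = positive control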
# MPTP abs DR – dose response confirmation of mitochondrial permeability transition pore inhibitors. IC50, µM. 58% of 780 active. shares compounds with MPTP block. AID 651561. isolated mitochondria swelling, absorbance; in the data active means IC50 below about 20 µM
# MPTP counter DR – active in counter-screen for permeability transition pore inhibitors | 49% of 780 active | AID 651564 | shares compounds with MPTP block | isolated mitochondria counterscreen, fluorescence read-out | IC50, µM; in the data active means IC50 below about 80 µM
# Numbers without * were called inactive; i = inactive; · = not tested or not shown.
SMILES,MPTP block,SENP1 inh,EBI2 antag,GRIN3A LBD mod,MPTP counter,others
Cc1ccc(N(Cc2ccccc2)C(=O)CSC(C)C(=O)Nc2cc(C)on2)cc1 (centres undefined),0,1,4,·,·,
Cc1[nH]n(-c2ccccc2)c(=O)c1C(c1ccc(O)c([N+](=O)[O-])c1)c1c(C)[nH]n(-c2ccccc2)c1=O,91*,2,11,4,74*,
COCc1cc(C)nc(OCC(=O)N/N=C/c2cc(C)n(-c3c(C)cccc3C)c2C)c1C#N,56*,-2,10,0,0,MPTP abs DR=7.9*;MPTP counter DR=>80
O=C(N/N=C/c1ccc2c(c1)OCO2)c1sc2cc(Cl)ccc2c1Cl,0,1,5,-1,·,
CCC(NC(=O)c1ccc2nc(Cc3ccc(OC)cc3)oc2c1)c1ccncc1 (centres undefined),66*,2,19,0,76*,
O=C(NCc1cccc(Cl)c1)c1cc(COc2ccc3ncccc3c2)on1,105*,0,8,-31,92*,
CC(=O)Nc1ccc(C(=O)OCC(=O)Nc2c(F)cccc2F)cc1,1,-1,-12,-2,·,
CC(NC(=O)COC(=O)c1cc(NS(=O)(=O)c2ccc(Cl)c([N+](=O)[O-])c2)ccc1O)C1CC2CCC1C2 (centres undefined),61*,4,42,13*,66*,
CCOc1ccc(-c2cnc(NCc3cccc4ccccc34)n2CCOC)cc1,89*,-4,37,-1,97*,
CCCCN(CCCC)CCCN1CC(=O)N2[C@@H](Cc3c([nH]c4ccccc34)C2(C)C)C1=O,1,0,-9,0,·,
Cc1noc(C)c1C(=O)Nc1sc(C)c(-c2ccccc2)c1C#N,74*,-52,-3,-7,80*,
COc1ccccc1Nc1nc(-c2c(C)nc3ncccn23)cs1,71*,7,13,-2,50*,
CCn1cc(C(=O)NC2CCCc3c2cnn3-c2cccc(C)c2C)cn1 (centres undefined),87*,1,-11,·,104*,
CCOc1cc(CNCCSc2nnnn2C)cc(Br)c1OCc1ccc(F)cc1,93*,1,22,-6,7,MPTP abs DR=i;MPTP counter DR=23*
O=C(N/N=C\c1cc(Br)c(Br)o1)c1cncc(Br)c1,9,0,-2,-4,·,
N#C/C(=C/c1ccc(Sc2nc3ccccc3[nH]2)o1)c1cccc(Br)c1,84*,-16,28,2,98*,
Cc1cccc2sc(N(CCN(C)C)C(=O)C3CCN(S(=O)(=O)c4cccs4)CC3)nc12,72*,-3,0,-11,-18,MPTP abs DR=i;MPTP counter DR=>80
Cc1cccc(NC(=S)NCC(C)CSc2ccc(Cl)cc2)c1 (centres undefined),89*,4,20,9,94*,
O=C(/C=C/c1cn(-c2ccccc2)nc1-c1cccnc1)N1CCCC1,0,1,-38,-3,·,
Cc1ccc(NC(=O)C(C)c2ccc([N+](=O)[O-])cc2)cc1Cl (centres undefined),80*,2,16,12*,87*,
O=C(c1ccc(S(=O)(=O)Nc2ccccc2F)cc1)N1CCC1,0,2,-15,3,·,
CCc1ccc(S(=O)(=O)NCc2ccc(C(=O)NCCN(Cc3ccccc3)C(C)C)cc2)cc1,97*,3,-1,·,93*,
CC(C)(C)c1ccc(/C=C/C(=O)Nc2ccncc2)cc1,98*,0,-3,-12,92*,
CC(=O)c1c(O)cc(O)c(C(C)=O)c1O,90*,-2,3,-2,106*,
O=C(Nc1cc(S(=O)(=O)N2CCOCC2)ccc1O)c1ccc(S(=O)(=O)N2CCCCC2)cc1,-1,4,-4,-8,·,
SMILES,MPTP block,SENP1 inh,EBI2 antag,GRIN3A LBD mod,MPTP counter,others
CC(=O)N1CCN(c2ccc(NC(=O)c3ccc(Cl)c(Cl)c3)cc2)CC1,1,1,-5,-2,·,
CCCCn1c(N)c(N(CC(C)C)C(=O)c2ccc([N+](=O)[O-])o2)c(=O)[nH]c1=O,1,-31,0,2,·,
O=C(NNc1cc(C(F)(F)F)nc2ccccc12)Nc1cccc(Cl)c1,67*,1,-1,9,70*,
O=C(Nc1ccc(F)cc1)Nc1cccc(Br)c1,89*,-1,-10,43*,91*,
O=C(CCl)N1CCCC1c1ccc2c(c1)OCCO2 (centres undefined),27,0,-30,0,·,
CCOc1ccc(NS(=O)(=O)c2ccc(C(=O)NCC(c3ccc(OC)cc3)N3CCCC3)cc2)cc1 (centres undefined),85*,-2,4,4,-12,MPTP abs DR=9*;MPTP counter DR=>80
CC(=O)Nc1ccccc1OCC(=O)c1cc(C)n(Cc2cccs2)c1C,100*,2,-3,-1,94*,
CCCCc1c(-c2ccccc2OC)ncn1CCc1ccccc1OC,80*,0,14,·,115*,
CC1(c2ccc(F)cc2)OC(=O)c2c1ccc1ccccc21 (centres undefined),0,0,-1,·,·,
O=C(Nc1ccc(C(F)(F)F)cc1)c1cc(-c2cccnc2)nc2ccc(Br)cc12,78*,0,-13,34*,2,MPTP abs DR=13*;MPTP counter DR=7.1*
FC(F)(F)c1cccc(NC(=S)NC(c2ccccc2)c2ccccc2)c1,70*,1,-14,30*,83*,
O=C(c1cccc([N+](=O)[O-])c1)n1nc(-c2ccccc2)nc1NCc1ccccc1,2,2,6,-1,·,
Fc1ccc(NC(=S)NCc2ccccc2Cl)cc1,92*,0,-9,-5,76*,
CCN1/C(=C/c2ccc3cccc(C)c3[n+]2CC)Sc2ccccc21,101*,85,6,-1,89*,
S=C(NCC1COc2ccccc2O1)Nc1ccccc1 (centres undefined),3,3,4,-6,·,
CN1CCN(NC(=O)NC2CCCCC2)CC1,0,1,-1,-3,·,
COC(=O)c1cc(NC(=O)c2cc(-c3ccc(Cl)cc3)oc2C(F)(F)F)ccc1N1CCOCC1,76*,6,5,5,80*,
CC1(c2ccc3ccccc3c2)NC(=O)N(CC(=O)N2CCN(Cc3ccccc3)CC2)C1=O (centres undefined),12,0,-9,-1,·,
Cc1ccc(S(=O)(=O)NC(CC(=O)NCC2CCCO2)c2ccccc2)cc1 (centres undefined),1,0,5,-1,·,
CCOC(=O)c1c(-c2cccs2)csc1NC(=O)CC(C)C,57*,-1,18,6,-1,MPTP abs DR=>100;MPTP counter DR=>80
O=C(c1ccc(S(=O)(=O)c2ccc(F)cc2)c([N+](=O)[O-])c1)N1CCCCCC1,78*,4,-34,-12,68*,
O=C(NC1CCN(Cc2ccc(Cl)c(Cl)c2)CC1)c1ccccc1,0,-2,0,1,·,
CCOc1ccc(-c2nc(N)ncc2-c2ccccc2)c(O)c1,1,0,39,0,·,
O=C(NC(NC(=S)Nc1ccc(Cl)c(Cl)c1)C(Cl)(Cl)Cl)c1ccco1 (centres undefined),100*,6,-2,9,100*,
COc1cc(/C=C2\SC(N3CCc4ccccc4C3)=NC2=O)cc(OC)c1OC,4,-4,12,-2,·,
CN1/C(=C\C(=O)Nc2cccc(Cl)c2)C(C)(C)c2ccccc21,104*,-2,8,7,82*,
